PERK inhibitor = human PERK inhibition, primary cell-based screen; Q9NZJ5; AID 1416; inhibition, % at 5.6 µM; CHO PERK-DD fusion, SEAP luminescence translation reporter; 220,000 compounds, 0.17% hits;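 active = inhibition above the mean inhibition of all tested compounds plus 3 SD, set separately per screening campaign, cut at about 2.9% in these data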;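 note: PERK kinase domain activated by AP20187 dimerizer at 100 nM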
Calb biofilm kill = mixtures killing C. albicans biofilm; inhibition, % at 7.6 µM; C. albicans biofilm persisters + clotrimazole, fluorescence viability; primary screen in compound mixtures of four per well; 120,000 compounds, 0.02% hits;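 active = inhibition above 30.3% in the primary screen of four-compound pools, then above 30% when the compound was retested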;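 note: compounds exposed to preformed 24 h biofilms for 48 h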
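Incubation: 24 h biofilm formation, then 48 h compound exposure, 37 °C | Material: C. albicans biofilms | Buffer or medium: RPMI/MOPS medium, pH 7.0 | Measured by: 2-h Alamar Blue fluorescence, 535/590 nm excitation/emission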
p97 inhibitor = human p97 ATPase inhibition. P55072. recombinant p97 ATPase, Kinase-Glo ATP luminescence, 3 h. inhibition, % at 8 µM. 220,000 compounds, 0.42% hits; in the data active = inhibition above about 15%
Hck-Nef inh = inhibitors of human Hck kinase activated by Nef; Recombinant Hck-YEEI plus Nef, Z-Lyte FRET kinase assay; inhibition, % at 20 µM; 220,000 compounds, 0.68% hits; AID 463187;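 active = Hck-Nef kinase inhibition above about 50%, limit read from the data; inactive = inhibition below that limit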
14-3-3 Bad inh = disrupts binding of bovine 14-3-3 zeta to phospho-Bad peptide. P63103. TR-FRET 14-3-3zeta/Dy647-pBad peptide displacement, 1 h. inhibition, % at 21.7 µM. 220,000 compounds, 0.71% hits. AID 781;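 active = inhibition above about 70%, limit read from the data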
eIF4E-4G inh = eIF4E/eIF4G interaction inhibition in translation initiation; inhibition, % at 21.7 µM; TR-FRET eIF4E-eIF4GI(517-606) binding, 2 h; 220,000 compounds, 0.37% hits; P63073+Q04637;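 active = inhibition above about 30%, limit read from the data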
p97 inh conf = confirmation of human p97 ATPase inhibitors | shares compounds with p97 inhibitor | AID 1517 | recombinant p97 ATPase, Kinase-Glo ATP luminescence | inhibition, % at 8 µM | 760 compounds, 44% hits;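 active = percent inhibition of p97 ATPase above a set limit, the primary screen's mean plus 3 SD, cut at about 15% in these data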
A number is an active result; – = inactive; · = not tested or not shown. Hits are enriched below; roughly 2.2% of the tested compounds scored in any of these assays.

SMILES	PERK inhibitor	Calb biofilm kill	p97 inhibitor	Hck-Nef inh	14-3-3 Bad inh	eIF4E-4G inh	others
COc1ccc(CN2CCN(C(=O)CC(C)C)CC2)cc1OC	–	·	–	–	74	–
CC(C(=O)Nc1ccc2c(c1)OCO2)N1CCN(C)CC1 (stereo not drawn)	–	–	22	–	–	–	p97 inh conf=–
CCN(CC)C(=O)c1cc([N+](=O)[O-])cc2c1-c1ccc([N+](=O)[O-])cc1C2=C(C#N)C#N	–	–	–	–	–	–
Cc1cc(C)n2c(SCC(=O)NC3CCCCC3)nnc2n1	–	–	–	–	–	–
Cc1ccc(N(CC(N)=O)C2SC(=O)N(C)C2=O)cc1 (stereo not drawn)	–	·	–	–	80.4	–
CC1CCc2sc(C(=O)N/N=C/c3ccc(O)cc3)cc2C1 (stereo not drawn)	–	–	–	–	–	–
CCC(C)n1c(=N)c(C#N)cc2c(=O)n3cccc(C)c3nc21 (stereo not drawn)	–	–	–	–	–	–
Cc1nc(NC(=O)/C=C/c2ccccc2)sc1C(=O)N1CCCCC1	–	–	–	–	–	–
Nc1nc(CCl)nc(Nc2ccc3ccccc3c2)n1	–	–	36	–	–	–	p97 inh conf=38
O=C(c1cccc2ccccc12)C1CCCN(C(=O)c2ccc(N3CCOCC3)cc2)C1 (stereo not drawn)	–	–	–	–	–	–
O=C(Nc1cccc(Cl)c1)NC1CCCCC1	–	·	–	–	–	–
O=C1C2=C(C(c3ccccc3)=NCCN2)C(c2cccc([N+](=O)[O-])c2)N1c1ccccc1 (stereo not drawn)	–	–	–	–	–	–
COc1ccc(-c2noc(CSc3nc(N)cc(=O)[nH]3)n2)cc1	–	–	–	–	–	–
Cc1ccc(NC2=C/C(=N/S(=O)(=O)c3cccs3)c3ccccc3C2=O)cc1C	–	–	–	–	–	–
Cc1[nH]c2ccccc2c1C(=O)COC(=O)c1ccc([N+](=O)[O-])s1	–	–	39.1	–	–	–	p97 inh conf=31.3
CCOc1ccccc1CN1C(=O)c2ccccc2C1C(=O)NC(C)CC (stereo not drawn)	–	·	19.2	–	–	–	p97 inh conf=–
Cc1cc(N)c2cc(NC(=O)/C=C/c3ccccc3Cl)ccc2n1	–	–	24	–	–	–	p97 inh conf=23
CCCCCCC(C)n1[nH]c(=O)cc1N (stereo not drawn)	–	–	–	–	–	–
S=C1Cc2ccccc2N1	–	–	32	–	–	–	p97 inh conf=67
COc1ccccc1Nc1nc(NCc2ccco2)nc(N)c1[N+](=O)[O-]	–	–	16	–	–	–	p97 inh conf=21
Cn1c(O)c(N=NC(=O)c2ccccc2O)c2ccccc21	–	–	–	–	–	–
C#CCOCCOCCOCCNc1nc(N2CCN(C(=O)C(Cc3cc4ccccc4[nH]3)n3cc(C(N)Cc4ccc(O)cc4)nn3)CC2)nc(N2CCN(C(=O)C(Cc3cc4ccccc4[nH]3)n3cc(C(N)Cc4ccc(O)cc4)nn3)CC2)n1 (stereo not drawn)	–	–	21.6	–	–	–	p97 inh conf=26.3
CCC(C)Oc1nc2c(c(=O)n(C)c(=O)n2C)n1C (stereo not drawn)	–	–	–	–	–	–
Cc1cc(C)c2nc(NNC(=O)c3cc(=O)c4ccccc4o3)sc2c1	–	–	–	–	–	–
NCCNc1ccc([N+](=O)[O-])c(NC2CC2)c1	–	–	17	–	–	–	p97 inh conf=–
SMILES	PERK inhibitor	Calb biofilm kill	p97 inhibitor	Hck-Nef inh	14-3-3 Bad inh	eIF4E-4G inh	others
O=C(Cn1cc([N+](=O)[O-])nc1[N+](=O)[O-])N1CCN(c2ccccc2)CC1	–	–	–	–	–	–
O=S1(=O)Nc2c(ccc3cccnc23)-c2ccccc21	–	·	23	–	–	–	p97 inh conf=32
O=C(CCl)Nc1nc(-c2ccco2)c(-c2ccco2)s1	–	–	18	–	–	–	p97 inh conf=42
CC(C)Oc1cccc(C(=O)NC2=NCCS2)c1	–	–	–	–	80	–
CSc1ccccc1NC(=O)CN(C)CC(=O)Nc1ccccc1N1CCOCC1	–	–	–	–	–	–
O=C1S/C(=C\C=C\c2ccco2)C(=O)N1c1ccc(O)cc1	–	–	43	–	–	–	p97 inh conf=–
C/C(=N\O)C(C)(C)Nc1ccc(Br)cc1	–	–	–	–	–	–
N#Cc1c(-c2ccccc2)nc(SCC(=O)N2c3ccccc3Sc3ccccc32)[nH]c1=O	–	–	–	82.0	–	–
COc1cc(/C=C2/CC/C(=C/c3ccc(O)c(OC)c3)C2=O)ccc1O	–	–	35	–	–	–	p97 inh conf=17
